Compounds with a hit are over-represented: about 1.6% of the library has one in this group of screens.
KLK7 zymogen act: proKLK7 (human) activation, primary screen. P49862. purified proKLK7, EDANS-DABCYL substrate fluorescence; 100% is mature enzyme control, 0% vehicle. activation, % at 7 µM. 370,000 compounds, 0.9% hits. AID 652039;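 active = activation above the mean of all tested compounds plus 3 SD, computed per campaign excluding outliers beyond control limits, cut at about 13% in these data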
proCasp3 act: activates human procaspase-3; recombinant procaspase-3 D3A, Ac-DEVD-pNA absorbance 405 nm; P42574; activation, % at 8.5 µM; 330,000 compounds, 0.11% hits;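 active = activation above the mean of all tested compounds plus 3 SD, cut at about 21% in these data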;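 note: 0% = DMSO alone and 100% = DMSO wells spiked with extra 5 µM PC-3 D3A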
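Assay system: Autoprocessing-dead procaspase-3 D3A mutant enzyme; also added: Ac-DEVD-pNA; doses: one concentration, 8.5 µM nominal, 0.8% DMSO; times: 1 h compound preincubation, 2 h substrate hydrolysis at 25 °C; technique: 405 nm absorbance of p-nitroaniline, reads at 0 and 120 min; measure: % activation between DMSO and enzyme-spiked controls; repeats: single replicate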
procasp7 counter: counter-screen for procaspase-3 activators: activators of human procaspase-7. recombinant procaspase-7, Ac-DEVD-pNA absorbance 405 nm; D23A/D198A/D206A triple mutant, cannot self-cleave; scale: DMSO 0, 5 µM enzyme 100. P55210. AID 463210. 330,000 compounds, 0.093% hits. activation, % at 8.5 µM;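 active = percent activation above the screen-wide mean plus 3 SD, cut at about 25% in these data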
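Assay system: Uncleavable procaspase-7 mutant enzyme | Input: 2 µM procaspase-7 mutant as dispensed | Timing: 1 h compound preincubation, 2 h substrate cleavage, 25 °C | Repeats: One well per compound | Control set: DMSO wells as 0%, DMSO with 5 µM added PC-7 as 100% | Technique: Epi-absorbance of released pNA at 405 nm, two timepoints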
Neddyl block: cullin neddylation inhibition. TR-FRET cullin neddylation, biochemical. 360,000 compounds, 0.58% hits. P61081+Q13564. AID 651699. calls only at 25 µM; in the data active = inhibition above about 36%
Target sequence (P61081 whole entry, looked up): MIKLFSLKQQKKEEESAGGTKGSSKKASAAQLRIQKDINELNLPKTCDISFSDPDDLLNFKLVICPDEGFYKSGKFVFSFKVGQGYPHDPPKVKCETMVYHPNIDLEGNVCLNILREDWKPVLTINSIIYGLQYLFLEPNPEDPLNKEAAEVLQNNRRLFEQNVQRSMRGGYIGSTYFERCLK
Target sequence (Q13564 whole entry, looked up): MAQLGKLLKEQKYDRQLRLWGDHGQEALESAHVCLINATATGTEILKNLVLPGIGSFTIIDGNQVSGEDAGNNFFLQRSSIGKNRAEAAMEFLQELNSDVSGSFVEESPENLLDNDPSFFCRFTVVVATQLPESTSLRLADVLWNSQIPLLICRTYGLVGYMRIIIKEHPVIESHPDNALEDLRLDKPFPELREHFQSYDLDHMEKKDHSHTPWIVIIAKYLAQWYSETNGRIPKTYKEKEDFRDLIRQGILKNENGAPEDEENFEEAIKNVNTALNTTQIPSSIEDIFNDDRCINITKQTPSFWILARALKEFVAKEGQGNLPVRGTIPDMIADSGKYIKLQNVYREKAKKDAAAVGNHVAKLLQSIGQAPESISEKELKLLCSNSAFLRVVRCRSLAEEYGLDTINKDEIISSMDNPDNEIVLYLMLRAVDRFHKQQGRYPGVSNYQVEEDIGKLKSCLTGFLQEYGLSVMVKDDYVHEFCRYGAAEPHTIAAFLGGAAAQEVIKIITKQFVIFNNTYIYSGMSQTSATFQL
KLK7 act conf: proKLK7 activation, confirmation; shares compounds with KLK7 zymogen act; purified proKLK7, EDANS-DABCYL substrate fluorescence; scaled: vehicle 0, mature enzyme 100; activation, % at 7 µM; 3,200 compounds, 68% hits; AID 686949;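 active = activation, as change over the incubation, above the mean of all tested compounds plus 3 SD, cut at about 13% in these data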
EDANS-DABCYL int: counter-screen for kallikrein-7 activators: EDANS-DABCYL optical interference | shares compounds with KLK7 zymogen act | EDANS-DABCYL substrate fluorescence interference, no enzyme, 4 h; solvent 0%, active enzyme control 100% | activation, % at 7 µM | 3,200 compounds, 80% hits | AID 686952;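 active = activation above the all-compound mean plus 3 SD, ignoring values outside control-based bounds, cut at about 4.8% in these data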;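 note: value is the 4 h activation minus the activation read at time zero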
K7 EDANS ctr: optically interferes with EDANS-DABCYL fluorescence, kallikrein-7 activator counter-screen | shares compounds with KLK7 zymogen act | EDANS-DABCYL peptide fluorescence interference, no enzyme | EC50, µM | 250 compounds, 20% hits;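 active = compounds that raise the fluorescence signal in this interference counterscreen, with EC50 at or below 10 µM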;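 note: intact quenched peptide substrate alone read at 355 nm excitation and 520 nm emission; signal is fluorescence gain from T0 to T4 after four hours at room temperature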
* hit, by the source's call; i = inactive; nt = no result shown.

SMILES	KLK7 zymogen act	proCasp3 act	procasp7 counter	Neddyl block	KLK7 act conf	EDANS-DABCYL int	others
CCOC(=O)C1=C2c3cc(OC)c(OC)cc3CC(C)(C)N2C(=O)C1=O	24.3*	6.6	-2.2	i	5.3	5.9*
Cc1cc(OC(C)C(=O)NCC2CCC(C(=O)O)CC2)c2c(C)cc(=O)oc2c1 (stereo not given)	12.8*	0.3	8.9	nt	12.0	12.2*
Cc1cc(=O)n2cc(-c3ccccc3)nc2[nH]1	16.2*	8.0	-2.0	nt	3.4	3.3
C=CCOC(=O)N[C@@H](c1coc2ccccc2c1=O)[C@@H](C)/C=C/CC(=O)OC	0.6	nt	nt	nt	nt	nt
COC(=O)c1ccc(-c2nc3ccccc3[nH]2)cc1	42.7*	-3.5	2.4	nt	78.6*	72.8*
CC(=O)Nc1ccc2c(COC(=O)[C@H](C)N3C(=O)C4CCCCC4C3=O)cc(=O)oc2c1 (stereo not given in full)	23.9*	2.4	8.8	nt	3.7	4.7*
CS(=O)(=O)NN1C(=O)c2ccccc2NC1c1cc2ccccc2nc1Cl (stereo not given)	0.3	-2.7	8.9	i	nt	nt
O=C(Nc1cccc([N+](=O)[O-])c1)OCc1ccc2c(c1)OCO2	-0.2	nt	nt	nt	nt	nt
COc1cccc(OC)c1C1=CC(=O)C[C@H](c2ccc3c(c2)OCO3)C1	0.5	0.5	6.9	i	nt	nt
Cc1ccc(C(C(=O)NCC2CCCO2)N(C(=O)c2snc(C(N)=O)c2N)c2ccc3c(c2)OCCO3)cc1 (stereo not given)	0.1	-5.0	-3.3	i	nt	nt
COC(=O)c1ccc(C(=O)Nc2ccc3nc(-c4cccnc4)[nH]c3c2)cc1	20.4*	-7.2	-4.5	i	-13.5	-13.1
Cc1cc(C)cc(Oc2coc3c(CN(C)C)c(O)ccc3c2=O)c1	71.1*	2.2	7.1	nt	68.8*	80.4*
O=C1OCCN1C(=O)[C@H]1[C@H](c2ccccc2)C(c2ccccc2)=NN1c1ccccc1	-44.7	-5.6	-4.4	i	nt	nt
COc1ccc(C(=O)Nc2cccc(NC(=O)c3cccs3)c2)cc1OC	35.0*	5.6	3.0	i	22.2*	29.3*
NC(=O)c1nsc(C(=O)N(c2ccc(F)cc2)C(C(=O)NCC2CCCO2)c2ccc3ncccc3c2)c1N (stereo not given)	5.0	1.8	4.6	nt	nt	nt
COC(=O)c1ccc(C(=O)Nc2ccc3nc(-c4ccncc4)[nH]c3c2)cc1	-38.1	-6.3	3.0	i	nt	nt
Cc1ccc(-n2nc3c(N4CCC(C(=O)NCc5ccc(C)o5)CC4)nnc(C)c3c2C)cc1	1.6	-11.6	-2.4	i	nt	nt
COc1cccc(Oc2c(C)oc3c(CN4CCCCC4)c(O)ccc3c2=O)c1	61.5*	-0.4	-3.5	nt	61.3*	71.4*
CN(C(=O)c1cccnc1)c1nnc(-c2ccccn2)s1	73.3*	4.0	6.7	i	38.6*	37.3*
CCNC(=O)Nc1ccc2c(c1)C(=O)N(C)[C@H]1CC[C@H](CC(=O)N[C@H](C)c3ccccc3)O[C@@H]1CO2	0.3	nt	nt	nt	nt	nt
Cc1ccc2nc(NCCC(=O)O)nc(-c3ccccc3)c2c1	2.1	4.2	4.9	nt	nt	nt
COc1cccc2c1C(=O)O/C2=C/c1ccc2c(c1)OCO2	16.0*	-3.1	3.3	nt	-237.0	-177.0
CS(=O)(=O)NN1C(=O)c2ccccc2NC1c1ccccc1F (stereo not given)	35.2*	-8.0	6.2	nt	4.1	8.2*
CCOP(=O)(OCC)/C(C#N)=C/c1cc(OC)ccc1OC	42.4*	nt	nt	i	38.7*	38.6*
COC(=O)CC1C(=O)NCCN1C(=O)c1cc(OC)c(OC)cc1OC (stereo not given)	0.4	-6.2	7.8	i	nt	nt
SMILES	KLK7 zymogen act	proCasp3 act	procasp7 counter	Neddyl block	KLK7 act conf	EDANS-DABCYL int	others
COc1cc2c[n+](C)c3c4ccccc4ccc3c2cc1OC	26.2*	nt	nt	nt	10.5	16.0*
Cc1oc2c(cc(NS(=O)(=O)c3ccc4c5c(cccc35)C(=O)N4)c3ccccc32)c1C(=O)OC(C)C	23.9*	-15.6	-9.6	nt	56.9*	52.6*
Cc1cc(=O)oc2cc(OCC(=O)NC3(C#N)CCCCC3)ccc12	-3.8	nt	nt	nt	nt	nt
CC(C)Cn1c(N)c(C(=O)COC(=O)c2nccnc2N)c(=O)n(C)c1=O	13.2*	8.9	4.9	nt	4.3	1.1
N#Cc1c(-c2ccco2)cc(-c2cccnc2)nc1N	20.4*	-7.2	-1.4	nt	42.2*	43.4*
COC(=O)C(C)Oc1cc(OC(C)C(=O)OC)c2c(C)c(Cl)c(=O)oc2c1 (stereo not given)	65.2*	-6.9	-6.7	nt	-39.9	29.5*
CCN(CC)CCCNC(=O)c1cc2cc(Cl)ccc2nc1N	17.0*	nt	nt	nt	25.5*	24.6*
NC(=O)COc1cc2oc(=O)c3c(c2cc1Cl)CCCC3	1.3	3.9	5.7	i	nt	nt
C/C(=N\NC(=O)c1cc(-c2cccc([N+](=O)[O-])c2)n[nH]1)c1ccccc1O	-0.3	12.8	2.4	i	nt	nt
CCOCCCn1cnc2c3cc(F)ccc3n(C)c2c1=O	0.8	-8.5	5.3	i	nt	nt
Cc1nnc(N(C)C(=O)c2cccnc2)s1	-0.7	-4.2	-1.5	i	nt	nt
Cc1ccccc1Cn1cc(COC(=O)N(C)Cc2ccccc2)nn1	0.1	nt	nt	nt	nt	nt
CCN1CCN(Cc2c(O)ccc3c(=O)c(-c4ccc(OC)c(OC)c4)c(C)oc23)CC1	11.1	-5.2	1.3	nt	nt	nt
Cc1ccc2nc(NCC(=O)O)nc(-c3ccccc3)c2c1	14.2*	-3.0	-0.1	nt	28.5*	15.5*	K7 EDANS ctr=>69.5
CN(C(=O)c1ccncc1)c1nnc(-c2cnccn2)s1	32.6*	3.8	-11.7	i	77.1*	82.2*
CNC(=S)NNC(=O)c1cccs1	13.3*	-4.3	3.3	i	14.4*	13.0*
COc1ccc(C(=O)OCC(=O)NCc2ccc3c(c2)OCO3)cc1S(=O)(=O)N1CCOCC1	-0.1	8.1	0.3	i	nt	nt
CNS(=O)(=O)c1ccc2c3c(cccc13)C(=O)N2	48.8*	nt	nt	nt	61.1*	71.5*
COCCNC(=O)/C(C#N)=C/c1cn(CC(=O)NCc2ccco2)c2ccccc12	74.8*	-8.4	-0.1	i	7.8	5.8*
CCN(CC)S(=O)(=O)c1ccc(N2CCOCC2)c(NC(=O)c2nn(C(C)C)c(=O)c3ccccc23)c1	-0.5	nt	nt	i	nt	nt
CCCSc1nc2cc(C)c(C)cc2n1CC(O)CO (stereo not given)	0.2	-3.5	-5.3	i	nt	nt

From PubChem
